Data as given in ChEMBL document CHEMBL1629465, “Efficient synthesis of novel 1,2,4-triazole fused acyclic and 21-28 membered macrocyclic and/or lariat macrocyclic oxaazathia crown compounds with potential antimicrobial activity” (2010).

Test system: Pseudomonas aeruginosa
Test: Antimicrobial activity against Pseudomonas aeruginosa RCMB 102002 at 5 mg/ml by agar diffusion technique
Format: functional
Details: read-out: DIZ
Outline: (§1)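 Agar well diffusion. Test compounds and reference standard drugs were diluted to 5.0, 2.5 and 1.0 mg/mL and applied to 0.6 cm wells. Inhibition zone beyond the control was scored as 0 (no inhibition), + (0.1–0.5 cm), ++ (0.6–1.0 cm) or +++ (1.0–1.5 cm).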

| Compound | zone of inhibition at 5000 µg/mL |
| --- | --- |
| OC1COc2ccccc2/C=N\n2c(nnc2-c2cccnc2)SCCCCSc2nnc(-c3cccnc3)n2/N=C\c2ccccc2OC1 | 0 mm |
| OC1COc2ccccc2CNn2c(nnc2-c2cccnc2)SCCCSc2nnc(-c3cccnc3)n2NCc2ccccc2OC1 | 0 mm |

Test system: Staphylococcus aureus
Test: Antimicrobial activity against Staphylococcus aureus RCMB 106001 at 2.5 mg/ml by agar diffusion technique
Format: functional
Details: read-out: DIZ
Outline: as §1

| Compound | zone of inhibition at 2500 µg/mL |
| --- | --- |
| OC1COc2ccccc2/C=N\n2c(nnc2-c2cccnc2)SCCCCSc2nnc(-c3cccnc3)n2/N=C\c2ccccc2OC1 | 0 mm |
| OC1COc2ccccc2CNn2c(nnc2-c2cccnc2)SCCCSc2nnc(-c3cccnc3)n2NCc2ccccc2OC1 | 0 mm |

Test system: Candida albicans
Test: Antimicrobial activity against Candida albicans RCMB 005003 at 1 mg/ml by agar diffusion technique
Format: functional
Details: read-out: DIZ
Outline: as §1

| Compound | zone of inhibition at 1000 µg/mL |
| --- | --- |
| OC1COc2ccccc2/C=N\n2c(nnc2-c2cccnc2)SCCCCSc2nnc(-c3cccnc3)n2/N=C\c2ccccc2OC1 | 0 mm |
| OC1COc2ccccc2CNn2c(nnc2-c2cccnc2)SCCCSc2nnc(-c3cccnc3)n2NCc2ccccc2OC1 | 0 mm |

Test system: Syncephalastrum racemosum
Test: Antimicrobial activity against Syncephalastrum racemosum RCMB 016001 at 2.5 mg/ml by agar diffusion technique
Format: functional
Details: read-out: DIZ
Outline: as §1

| Compound | zone of inhibition at 2500 µg/mL |
| --- | --- |
| OC1COc2ccccc2/C=N\n2c(nnc2-c2cccnc2)SCCCCSc2nnc(-c3cccnc3)n2/N=C\c2ccccc2OC1 | 0 mm |
| OC1COc2ccccc2CNn2c(nnc2-c2cccnc2)SCCCSc2nnc(-c3cccnc3)n2NCc2ccccc2OC1 | 0 mm |

Test system: Escherichia coli
Test: Antimicrobial activity against Escherichia coli RCMB 103001 at 1 mg/ml by agar diffusion technique
Format: functional
Details: read-out: DIZ
Outline: as §1

| Compound | zone of inhibition at 1000 µg/mL |
| --- | --- |
| OC1COc2ccccc2/C=N\n2c(nnc2-c2cccnc2)SCCCCSc2nnc(-c3cccnc3)n2/N=C\c2ccccc2OC1 | 0 mm |
| OC1COc2ccccc2CNn2c(nnc2-c2cccnc2)SCCCSc2nnc(-c3cccnc3)n2NCc2ccccc2OC1 | 0 mm |

Test system: Staphylococcus aureus
Test: Antimicrobial activity against Staphylococcus aureus RCMB 106001 at 5 mg/ml by agar diffusion technique
Format: functional
Details: read-out: DIZ
Outline: as §1

| Compound | zone of inhibition at 5000 µg/mL |
| --- | --- |
| OC1COc2ccccc2/C=N\n2c(nnc2-c2cccnc2)SCCCCSc2nnc(-c3cccnc3)n2/N=C\c2ccccc2OC1 | 1 mm |
| OC1COc2ccccc2CNn2c(nnc2-c2cccnc2)SCCCSc2nnc(-c3cccnc3)n2NCc2ccccc2OC1 | 0 mm |

Test system: Penicillium italicum
Test: Antimicrobial activity against Penicillium italicum RCMB 001018 at 1 mg/ml by agar diffusion technique
Format: functional
Details: read-out: DIZ
Outline: as §1

| Compound | zone of inhibition at 1000 µg/mL |
| --- | --- |
| OC1COc2ccccc2/C=N\n2c(nnc2-c2cccnc2)SCCCCSc2nnc(-c3cccnc3)n2/N=C\c2ccccc2OC1 | 0 mm |
| OC1COc2ccccc2CNn2c(nnc2-c2cccnc2)SCCCSc2nnc(-c3cccnc3)n2NCc2ccccc2OC1 | 0 mm |

Test system: Syncephalastrum racemosum
Test: Antimicrobial activity against Syncephalastrum racemosum RCMB 016001 at 1 mg/ml by agar diffusion technique
Format: functional
Details: read-out: DIZ
Outline: as §1

| Compound | zone of inhibition at 1000 µg/mL |
| --- | --- |
| OC1COc2ccccc2/C=N\n2c(nnc2-c2cccnc2)SCCCCSc2nnc(-c3cccnc3)n2/N=C\c2ccccc2OC1 | 0 mm |
| OC1COc2ccccc2CNn2c(nnc2-c2cccnc2)SCCCSc2nnc(-c3cccnc3)n2NCc2ccccc2OC1 | 0 mm |

Test system: Staphylococcus aureus
Test: Antimicrobial activity against Staphylococcus aureus RCMB 106001 at 1 mg/ml by agar diffusion technique
Format: functional
Details: read-out: DIZ
Outline: as §1

| Compound | zone of inhibition at 1000 µg/mL |
| --- | --- |
| OC1COc2ccccc2/C=N\n2c(nnc2-c2cccnc2)SCCCCSc2nnc(-c3cccnc3)n2/N=C\c2ccccc2OC1 | 0 mm |
| OC1COc2ccccc2CNn2c(nnc2-c2cccnc2)SCCCSc2nnc(-c3cccnc3)n2NCc2ccccc2OC1 | 0 mm |

Test system: Syncephalastrum racemosum
Test: Antimicrobial activity against Syncephalastrum racemosum RCMB 016001 at 5 mg/ml by agar diffusion technique
Format: functional
Details: read-out: DIZ
Outline: as §1

| Compound | zone of inhibition at 5000 µg/mL |
| --- | --- |
| OC1COc2ccccc2/C=N\n2c(nnc2-c2cccnc2)SCCCCSc2nnc(-c3cccnc3)n2/N=C\c2ccccc2OC1 | 0 mm |
| OC1COc2ccccc2CNn2c(nnc2-c2cccnc2)SCCCSc2nnc(-c3cccnc3)n2NCc2ccccc2OC1 | 0 mm |

Test system: Bacillus subtilis
Test: Antimicrobial activity against Bacillus subtilis RCMB 101001 at 5 mg/ml by agar diffusion technique
Format: functional
Details: read-out: DIZ
Outline: as §1

| Compound | zone of inhibition at 5000 µg/mL |
| --- | --- |
| OC1COc2ccccc2/C=N\n2c(nnc2-c2cccnc2)SCCCCSc2nnc(-c3cccnc3)n2/N=C\c2ccccc2OC1 | 1 mm |
| OC1COc2ccccc2CNn2c(nnc2-c2cccnc2)SCCCSc2nnc(-c3cccnc3)n2NCc2ccccc2OC1 | 6 mm |

Test system: Penicillium italicum
Test: Antimicrobial activity against Penicillium italicum RCMB 001018 at 5 mg/ml by agar diffusion technique
Format: functional
Details: read-out: DIZ
Outline: as §1

| Compound | zone of inhibition at 5000 µg/mL |
| --- | --- |
| OC1COc2ccccc2/C=N\n2c(nnc2-c2cccnc2)SCCCCSc2nnc(-c3cccnc3)n2/N=C\c2ccccc2OC1 | 0 mm |
| OC1COc2ccccc2CNn2c(nnc2-c2cccnc2)SCCCSc2nnc(-c3cccnc3)n2NCc2ccccc2OC1 | 0 mm |

Test system: Escherichia coli
Test: Antimicrobial activity against Escherichia coli RCMB 103001 at 2.5 mg/ml by agar diffusion technique
Format: functional
Details: read-out: DIZ
Outline: as §1

| Compound | zone of inhibition at 2500 µg/mL |
| --- | --- |
| OC1COc2ccccc2/C=N\n2c(nnc2-c2cccnc2)SCCCCSc2nnc(-c3cccnc3)n2/N=C\c2ccccc2OC1 | 0 mm |
| OC1COc2ccccc2CNn2c(nnc2-c2cccnc2)SCCCSc2nnc(-c3cccnc3)n2NCc2ccccc2OC1 | 0 mm |

Test system: Aspergillus fumigatus
Test: Antimicrobial activity against Aspergillus fumigatus RCMB 002008 at 1 mg/ml by agar diffusion technique
Format: functional
Details: read-out: DIZ
Outline: as §1

| Compound | zone of inhibition at 1000 µg/mL |
| --- | --- |
| OC1COc2ccccc2/C=N\n2c(nnc2-c2cccnc2)SCCCCSc2nnc(-c3cccnc3)n2/N=C\c2ccccc2OC1 | 0 mm |
| OC1COc2ccccc2CNn2c(nnc2-c2cccnc2)SCCCSc2nnc(-c3cccnc3)n2NCc2ccccc2OC1 | 0 mm |

Test system: Bacillus subtilis
Test: Antimicrobial activity against Bacillus subtilis RCMB 101001 at 1 mg/ml by agar diffusion technique
Format: functional
Details: read-out: DIZ
Outline: as §1

| Compound | zone of inhibition at 1000 µg/mL |
| --- | --- |
| OC1COc2ccccc2/C=N\n2c(nnc2-c2cccnc2)SCCCCSc2nnc(-c3cccnc3)n2/N=C\c2ccccc2OC1 | 1 mm |
| OC1COc2ccccc2CNn2c(nnc2-c2cccnc2)SCCCSc2nnc(-c3cccnc3)n2NCc2ccccc2OC1 | 1 mm |

Test system: Pseudomonas aeruginosa
Test: Antimicrobial activity against Pseudomonas aeruginosa RCMB 102002 at 2.5 mg/ml by agar diffusion technique
Format: functional
Details: read-out: DIZ
Outline: as §1

| Compound | zone of inhibition at 2500 µg/mL |
| --- | --- |
| OC1COc2ccccc2/C=N\n2c(nnc2-c2cccnc2)SCCCCSc2nnc(-c3cccnc3)n2/N=C\c2ccccc2OC1 | 0 mm |
| OC1COc2ccccc2CNn2c(nnc2-c2cccnc2)SCCCSc2nnc(-c3cccnc3)n2NCc2ccccc2OC1 | 0 mm |

Test system: Escherichia coli
Test: Antimicrobial activity against Escherichia coli RCMB 103001 at 5 mg/ml by agar diffusion technique
Format: functional
Details: read-out: DIZ
Outline: as §1

| Compound | zone of inhibition at 5000 µg/mL |
| --- | --- |
| OC1COc2ccccc2/C=N\n2c(nnc2-c2cccnc2)SCCCCSc2nnc(-c3cccnc3)n2/N=C\c2ccccc2OC1 | 0 mm |
| OC1COc2ccccc2CNn2c(nnc2-c2cccnc2)SCCCSc2nnc(-c3cccnc3)n2NCc2ccccc2OC1 | 0 mm |

Test system: Candida albicans
Test: Antimicrobial activity against Candida albicans RCMB 005003 at 2.5 mg/ml by agar diffusion technique
Format: functional
Details: read-out: DIZ
Outline: as §1

| Compound | zone of inhibition at 2500 µg/mL |
| --- | --- |
| OC1COc2ccccc2/C=N\n2c(nnc2-c2cccnc2)SCCCCSc2nnc(-c3cccnc3)n2/N=C\c2ccccc2OC1 | 0 mm |
| OC1COc2ccccc2CNn2c(nnc2-c2cccnc2)SCCCSc2nnc(-c3cccnc3)n2NCc2ccccc2OC1 | 0 mm |

Test system: Candida albicans
Test: Antimicrobial activity against Candida albicans RCMB 005003 at 5 mg/ml by agar diffusion technique
Format: functional
Details: read-out: DIZ
Outline: as §1

| Compound | zone of inhibition at 5000 µg/mL |
| --- | --- |
| OC1COc2ccccc2/C=N\n2c(nnc2-c2cccnc2)SCCCCSc2nnc(-c3cccnc3)n2/N=C\c2ccccc2OC1 | 0 mm |
| OC1COc2ccccc2CNn2c(nnc2-c2cccnc2)SCCCSc2nnc(-c3cccnc3)n2NCc2ccccc2OC1 | 0 mm |

Test system: Bacillus subtilis
Test: Antimicrobial activity against Bacillus subtilis RCMB 101001 at 2.5 mg/ml by agar diffusion technique
Format: functional
Details: read-out: DIZ
Outline: as §1

| Compound | zone of inhibition at 2500 µg/mL |
| --- | --- |
| OC1COc2ccccc2/C=N\n2c(nnc2-c2cccnc2)SCCCCSc2nnc(-c3cccnc3)n2/N=C\c2ccccc2OC1 | 1 mm |
| OC1COc2ccccc2CNn2c(nnc2-c2cccnc2)SCCCSc2nnc(-c3cccnc3)n2NCc2ccccc2OC1 | 6 mm |

Test system: Penicillium italicum
Test: Antimicrobial activity against Penicillium italicum RCMB 001018 at 2.5 mg/ml by agar diffusion technique
Format: functional
Details: read-out: DIZ
Outline: as §1

| Compound | zone of inhibition at 2500 µg/mL |
| --- | --- |
| OC1COc2ccccc2/C=N\n2c(nnc2-c2cccnc2)SCCCCSc2nnc(-c3cccnc3)n2/N=C\c2ccccc2OC1 | 0 mm |
| OC1COc2ccccc2CNn2c(nnc2-c2cccnc2)SCCCSc2nnc(-c3cccnc3)n2NCc2ccccc2OC1 | 0 mm |

Test system: Aspergillus fumigatus
Test: Antimicrobial activity against Aspergillus fumigatus RCMB 002008 at 2.5 mg/ml by agar diffusion technique
Format: functional
Details: read-out: DIZ
Outline: as §1

| Compound | zone of inhibition at 2500 µg/mL |
| --- | --- |
| OC1COc2ccccc2/C=N\n2c(nnc2-c2cccnc2)SCCCCSc2nnc(-c3cccnc3)n2/N=C\c2ccccc2OC1 | 0 mm |
| OC1COc2ccccc2CNn2c(nnc2-c2cccnc2)SCCCSc2nnc(-c3cccnc3)n2NCc2ccccc2OC1 | 0 mm |

Test system: Aspergillus fumigatus
Test: Antimicrobial activity against Aspergillus fumigatus RCMB 002008 at 5 mg/ml by agar diffusion technique
Format: functional
Details: read-out: DIZ
Outline: as §1

| Compound | zone of inhibition at 5000 µg/mL |
| --- | --- |
| OC1COc2ccccc2/C=N\n2c(nnc2-c2cccnc2)SCCCCSc2nnc(-c3cccnc3)n2/N=C\c2ccccc2OC1 | 0 mm |
| OC1COc2ccccc2CNn2c(nnc2-c2cccnc2)SCCCSc2nnc(-c3cccnc3)n2NCc2ccccc2OC1 | 0 mm |

Test system: Pseudomonas aeruginosa
Test: Antimicrobial activity against Pseudomonas aeruginosa RCMB 102002 at 1 mg/ml by agar diffusion technique
Format: functional
Details: read-out: DIZ
Outline: as §1

| Compound | zone of inhibition at 1000 µg/mL |
| --- | --- |
| OC1COc2ccccc2/C=N\n2c(nnc2-c2cccnc2)SCCCCSc2nnc(-c3cccnc3)n2/N=C\c2ccccc2OC1 | 0 mm |
| OC1COc2ccccc2CNn2c(nnc2-c2cccnc2)SCCCSc2nnc(-c3cccnc3)n2NCc2ccccc2OC1 | 0 mm |
